In ChEMBL document CHEMBL1148894, “Triterpene saponins from the roots of Clematis chinensis” (J Nat Prod, 2004):
Active and inactive are the calls of the source. The rule behind the calls is not given here.

Columns and labels:
HL-60 [1] = experiment: Cytotoxicity against human HL60 cells after 72 hrs by MTT assay; type: functional, cell-based; settings: HL-60, 72 h
Procedure, shortened: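 HL-60 cells (JCRB 0085) grown in RPMI 1640 with heat-inactivated 10% FBS, L-glutamine, penicillin and streptomycin. Seeded at 4 × 10^4 cells/mL, preincubated 24 h at 37 °C in 5% CO2. Samples added in EtOH-H2O (1:1) to final 0.1-50 µg/mL, with vehicle controls, then incubated 72 h. MTT added for 4 h, formazan dissolved in DMSO, A550 read. Done in triplicate; IC50 is the 50% drop in viable cells.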

PC-3 = experiment: Cytotoxicity against human PC3 cells; type: functional; settings: read-out: LC50 (the source's name)
[2] = Cytotoxicity against human BSY1 cells; type: functional; settings: BSY-1, read-out: LC50 (the source's name)
NCI-H460 = experiment: Cytotoxicity against human NCI-H460 cells; type: functional; settings: read-out: LC50 (the source's name)
U-251 = experiment: Cytotoxicity against human U251 cells; type: functional; settings: read-out: LC50 (the source's name)
MKN-28 = experiment: Cytotoxicity against human MKN28 cells; type: functional; settings: read-out: LC50 (the source's name)
OVCAR-3 = experiment: Cytotoxicity against human OVCAR-3 cells; type: functional; settings: read-out: LC50 (the source's name)
OVCAR-8 = experiment: Cytotoxicity against human OVCAR8 cells; type: functional; settings: read-out: LC50 (the source's name)
SF-295 = experiment: Cytotoxicity against human SF295 cells; type: functional; settings: read-out: LC50 (the source's name)
HL-60 [3] = experiment: Cytotoxicity against human HL60 cells at 20 uM after 72 hrs by MTT assay; type: functional, cell-based

Compound | IC50 (HL-60 [1]) [µM] | CC50 (PC-3) [µM] | CC50 [2] [µM] | CC50 (NCI-H460) [µM] | CC50 (U-251) [µM] | CC50 (MKN-28) [µM] | CC50 (OVCAR-3) [µM] | CC50 (OVCAR-8) [µM] | CC50 (SF-295) [µM] | Activity (HL-60 [3])
C[C@@H]1O[C@@H](O[C@H]2[C@H](O[C@H]3CC[C@]4(C)[C@H]5CC=C6[C@@H]7CC(C)(C)CC[C@]7(C(=O)O)CC[C@@]6(C)[C@]5(C)CC[C@H]4C3(C)C)OC[C@H](O)[C@@H]2O)[C@H](O)[C@H](O[C@@H]2OC[C@@H](O)[C@@H](O)[C@H]2O)[C@H]1O | 2.3 | – | – | – | – | – | – | – | – | –
C[C@@H]1O[C@@H](OC[C@H]2O[C@@H](O[C@H]3[C@H](O)[C@@H](O)[C@H](O[C@@H]4CO[C@@H](O[C@@H]5[C@@H](O)[C@H](C)O[C@@H](O[C@H]6[C@H](O[C@H]7CC[C@]8(C)[C@H]9CC=C%10[C@@H]%11CC(C)(C)CC[C@]%11(C(=O)O)CC[C@@]%10(C)[C@]9(C)CC[C@H]8C7(C)C)OC[C@H](O)[C@@H]6O)[C@@H]5O)[C@H](O)[C@@H]4O)O[C@@H]3CO)[C@H](O)[C@@H](O)[C@@H]2O)[C@H](O)[C@H](O)[C@H]1O | 2.8 | 6 | 5.9 | 40 | 6.3 | 30 | 47 | 71 | 6 | –
C[C@@H]1O[C@@H](OC[C@H]2O[C@@H](O[C@H]3[C@H](O)[C@@H](O)[C@H](O[C@@H]4CO[C@@H](O[C@@H]5[C@@H](O)[C@H](C)O[C@@H](O[C@H]6[C@H](O[C@H]7CC[C@]8(C)[C@H]9CC=C%10[C@@H]%11CC(C)(C)CC[C@]%11(C(=O)O[C@@H]%11O[C@H](CO[C@@H]%12O[C@H](CO)[C@@H](O[C@@H]%13O[C@@H](C)[C@H](O)[C@@H](O)[C@H]%13O)[C@H](O)[C@H]%12O)[C@@H](O)[C@H](O)[C@H]%11O)CC[C@@]%10(C)[C@]9(C)CC[C@H]8C7(C)C)OC[C@H](O)[C@@H]6O)[C@@H]5O)[C@H](O)[C@@H]4O)O[C@@H]3CO)[C@H](O)[C@@H](O)[C@@H]2O)[C@H](O)[C@H](O)[C@H]1O | – | – | – | – | – | – | – | – | – | inactive
